The nature of assay [1]: Inhibition of Bacillus stearothermophilus alpha-glucosidase using 4-nitrophenyl alpha-D-glucopyranoside as substrate after 30 mins by spectrophotometric analysis. Further details: species or system Geobacillus stearothermophilus. Put shortly: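 Inhibitor in phosphate buffer pH 6.8 with 1 mM 4-nitrophenyl α-D-glucopyranoside was preincubated 5 min at 37 °C. Then 0.075 unit enzyme was added and the mix held 30 min at 37 °C. Stopped with 100 mM Na₂CO₃; liberated p-nitrophenol read at 400 nm. Inhibitor levels were 1, 3, 10, 15 and 25, each in triplicate. IC50 came from an activity% vs log[inhibitor] plot, with no-inhibitor control taken as 100%.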

Assay [2] can be described thus: Inhibition of almond beta-glucosidase using 4-nitrophenyl beta-D-glucopyranoside as substrate after 30 mins by spectrophotometric analysis. Further details: species or system Prunus dulcis. A digest of the protocol:
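Reaction held 1 mM 4-nitrophenyl β-D-glucopyranoside in phosphate buffer pH 6.8 with inhibitor, preincubated at 37 °C for 5 min. Enzyme (EC 3.2.1.21, 0.075 unit) was then added, followed by 30 min at 37 °C. Na₂CO₃ (100 mM) stop, then absorbance at 400 nm. Inhibitor at 10, 20, 30, 50, 70, 80, 90 and 100, triplicates. Control without inhibitor set to 100%; IC50 from activity% vs log[inhibitor].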

Broadly, the IC50 is the concentration at which inhibition is half-maximal. Read a high IC50 as weaker potency. As for `CC(=O)O[C@H]1[C@H](OC(C)=O)[C@@H](n2ccc3ccccc32)C=C[C@@H]1n1ccc2ccccc21`, the IC50 in assay [1] is 19.3 µM; in assay [2], 52.8 µM.
The matching figures for `CC(=O)O[C@@H]1[C@@H](O)[C@H](OC(C)=O)C=C[C@H]1n1ccc2ccccc21`: 11.6 µM and 23.1 µM.
Taken in the same sequence, the figures for `C[C@H]1O[C@H](O[C@H]2[C@H](O)[C@@H](O)[C@@H](O[C@H]3[C@H](O)[C@@H](O)C(O)O[C@@H]3CO)O[C@@H]2CO)[C@H](O)[C@@H](O)[C@@H]1N[C@H]1C=C(CO)[C@@H](O)[C@H](O)[C@H]1O` (stereo not given in full) [ACARBOSE] were 9.24 µM and 103 µM.
The matching figures for `O[C@H]1[C@H](O)[C@@H](N2CCc3ccccc32)C=C[C@@H]1N1CCc2ccccc21`: 18.1 µM and 67.7 µM.
With `CC(=O)O[C@@H]1[C@@H](O)[C@H](OC(C)=O)C=C[C@H]1N1CCc2ccccc21`, the figures for the IC50 in assay [1] and in assay [2] were 12.4 µM and 24.3 µM, respectively.

The values are drawn from ChEMBL document CHEMBL2203193, “Synthesis of novel mono and bis-indole conduritol derivatives and their α/β-glycosidase inhibitory effects” (Bioorg Med Chem Lett, 2012).
